# Experimental data published in PMC7056050 (Clinical and Translational Gastroenterology, 2020).
# Key:
# [1] = Serum stability by HPLC, incubation in mouse serum ex vivo; format: in vitro ADME; conditions: 30 uM peptide in mouse serum at 37 °C, supernatant analysed by HPLC
# Method in brief: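 Peptide at 30 uM was incubated in mouse serum at 37 °C for up to 24 h. Samples were taken at 0, 1, 2 and 24 h and centrifuged at 14,000 rpm. Supernatant aliquots were analysed by HPLC at each time point.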
# claudin-1 [2] = molecular target: T1, claudin-1 (Mus musculus, UniProt O88551); format: in vivo, CPC;Apc mice; conditions: wide-field NIR fluorescence after intravenous administration
# T1 sequence (O88551 1-211): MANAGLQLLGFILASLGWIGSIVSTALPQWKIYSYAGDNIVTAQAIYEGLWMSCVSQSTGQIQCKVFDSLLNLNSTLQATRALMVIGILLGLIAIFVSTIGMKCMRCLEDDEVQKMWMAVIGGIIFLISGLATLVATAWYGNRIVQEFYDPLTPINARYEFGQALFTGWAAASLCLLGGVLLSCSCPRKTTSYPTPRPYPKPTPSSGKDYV
# Method in brief: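 Mice aged 2–4 months ate chlorophyll-free chow for 1 week, were fasted 4–6 h and had the colon rinsed with water. They were under isoflurane 2–4% in oxygen (0.5 L/min). A rigid endoscope in the distal colon gave 671 nm excitation; 200 μM peptide in 200 μL PBS was given i.v. Images were taken 0–24 h and normalised to coregistered reflectance. T/B ratios used mean intensity of three 20×20 μm2 regions each for adenoma and adjacent normal mucosa. Control peptide was imaged in the same mouse 7 days later. n = 6 mice per group; data log-transformed; paired t tests.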
# claudin-1 [3] = molecular target: T1, claudin-1; assay: Ex vivo peptide staining; format: binding; conditions: for Mean fluorescence intensity, adenoma vs normal: ex vivo staining, 0.5 μM peptide, paired t tests, n = 6 per group
# Method in brief: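 Distal colon was opened, rinsed in cold PBS, fixed ~48 h in 10% neutral-buffered formalin, moved to 70% ethanol and processed for histology. Adjacent sections were deparaffinized and antigen-retrieved. Blocking was 2% BSA ~1 h, then 0.5 μM peptide for 10 min. For colocalization, peptide came first, then anti-claudin-1 antibody detected with AF488 goat anti-rabbit IgG. Imaged by inverted confocal microscopy.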
# claudin-1 [4] = molecular target: T1, claudin-1; assay: Side-view confocal endomicroscopy of colon in vivo; parameters: species or system CPC;Apc mice; conditions: for Binding/staining pattern in normal colon on confocal images: in vivo, ~1 hour after i.v. 200 μM in 200 μL PBS
# [5] = Biodistribution in major organs; parameters: species or system CPC;Apc mice; conditions: organs ex vivo ~1 hour after i.v. injection, IVIS, n = 6
# Method in brief: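 CPC;Apc mice received 200 μL PBS containing 200 μM labelled peptide, control peptide or free Cy5.5 i.v. They were sacrificed ~1 h later. Organs were rinsed in cold PBS, dried and imaged unperfused (ex 640 nm, em 720 nm). Intensity was averaged from three regions per organ. Values were log-transformed and fitted to an ANOVA with 24 means (3 groups, 8 tissues) plus mouse effects.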
# [6] = ex vivo, peptide then anti-claudin-1 antibody-AF488, merged image
Substance,Peptide stability in mouse serum by HPLC at 24 hours [1],Fluorescence signal from nonpolypoid adenoma (claudin-1 [2]),"Mean fluorescence intensity, adenoma vs normal (claudin-1 [3])","Correlation ρ of co-staining with anti-claudin-1 antibody, adenoma (claudin-1 [3]; [6])","Correlation ρ of co-staining with anti-claudin-1 antibody, normal colon (claudin-1 [3]; [6])","Mean fluorescence intensity, adenoma vs adjacent normal colon (claudin-1 [4]; confocal, ~1 hour after injection, paired t test, n = 11 mice)",Binding/staining pattern in normal colon on confocal images (claudin-1 [4]),"Mean fluorescence intensity, adenoma vs adjacent normal colon [5]",Fluorescence signal from polypoid adenoma (claudin-1 [2]),"Staining of adenoma and normal colon sections (claudin-1 [3]; 0.5 μM peptide for 10 minutes on formalin-fixed sections, confocal microscope)"
RTSPSSR [RTS*-Cy5.5],signs of peptide breakdown,increased intensity,significantly greater for adenoma vs normal,0.66,0.60,significantly greater for adenoma than for adjacent normal colon,binding at tight junctions in between cells,significantly greater,–,–
"SPTSSRR [SPT*-Cy5.5, reference compound]",–,minimal signal,No difference,–,–,–,vague appearance of crypt structures,–,minimal signal,Minimal signal
